Calls of active or inactive are those of the source.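 The calls were made as follows, unless noted: active = viability loss from added drug above about 55%, and viability with drug at most 40%, in both replicates (limit read from the data, passing the limit was not always enough); inconclusive = both conditions met in only one replicate; inactive = neither replicate meets both conditions.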

For orientation: viability means a read-out of living cells in per cent, often relative to untreated cells. The term inhibition denotes the change of the read-out against control, counted positive when it falls.

Test [1] is described as follows: reduced viability of SK-BR-3 breast cancer cells – cell-based, 24 h, human, pilot screen (AID 572;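 active = viability at or below 10% of carrier control in both of two separate runs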;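 also: compound exposure lasted between 18 and 24 h rather than exactly 24 h; 100% = carrier-treated control wells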). Conditions: SK-BR-3 viability, CellTiter-Glo luminescence, at 10 µM, stronger effect = lower value. Background: Cellular ATP, detected with luciferase, serves as a proxy for viable cell number.
Test [2] in a line: HUVEC growth inhibition – cell-based, human, primary screen (AID 575;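 active = viability at or below 30% in both replicate assays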;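 also: 100% = median of untreated cell wells with 0.1% DMSO on each plate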). To be noted: HUVEC proliferation, CellTiter-Glo luminescence, 72 h; at 10 µM; stronger effect = lower value. The procedure, abridged:
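Test system: primary human umbilical vein endothelial cells; medium: endothelial basal medium with 2% FBS plus growth supplements; dosing: 10 µM compound only; times: 72 h treatment at 37 °C; signal: CTG luminescence; read-out: % viability relative to median vehicle-well signal on each plate; control set: vehicle and MePR control wells; plate: 384-well, collagen-coated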

Test [3] can be described thus: H69AR cell proliferation blockers – human, duplicate replicates, primary screen (AID 580;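 active = viability at or under a set limit in both replicates, limit being median viability minus 3 SD, cut at about 48% in these data, passing the limit was not always enough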;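 also: 100% = mean luminescence of untreated wells and 0% = no signal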). To be noted: H69AR lung tumor cells viability, ATP luminescence, 72 h; at 10 µM; stronger effect = lower value.
Test [4] is described as follows: MRP1 drug-resistance reversers in H69AR cells – cell-based, doxorubicin co-treatment, pilot screen (AID 601). To be noted: CellTiter-Glo, 72 h, at 10 µM; for differential viability (reversal): stronger effect = higher value.
A short description of test [5]: yeast transport mutant growth inhibition pilot in 384-well plates, post-Golgi transport modulator project (AID 636; in the data active = inhibition above about 31%). Conditions: absorbance 615 nm, about 18 h, stronger effect = higher value.
Test [6] in a line: growth suppression of yeast trafficking mutant, preliminary HTS, modulators of trafficking downstream of Golgi apparatus project, 1536-format plate, OD 615 nm (AID 637; in the data active = inhibition above about 30%). To be noted: yeast transport mutant growth, absorbance 615 nm, 18 h; stronger effect = higher value.
Where [7] appears, read: H69AR cells + 2 uM doxorubicin, measured here: viability with 2 uM doxorubicin, stronger effect = lower value.
Setting [8] is: H69AR cells, compound alone cytotoxicity.

Turning to `Cn1c(=O)c2c(nc(N3CCN(c4ccccc4)CC3)n2CCCc2ccccc2)n(C)c1=O`, the viability in test [1] is 68% (inactive); in test [2] it was 90.6% (inactive); in test [3] it was 84.1% (inactive); in test [4] (setting [7]), 82.2%; in test [4] (setting [8]), 84.1%. The differential viability (reversal) in test [4] (H69AR cells + 2 uM doxorubicin) is 1.85% (inactive). Moreover, the inhibition is -3.33% (inactive) in test [5] and 7.09% (inactive) in test [6].
Take `COc1cc(C(=O)Nc2cc(C)ccn2)cc(OC)c1OC`: the viability in test [1] is 90% (inactive); in test [2], 89.5% (inactive); in test [3], 97.5% (inactive); in test [4] (setting [7]), 79.9%; in test [4] (setting [8]), 97.5%. In addition, the differential viability (reversal) in test [4] (H69AR cells + 2 uM doxorubicin) is 17.6% (inactive). Further, the inhibition in test [5] was 0.55% (inactive); in test [6], -6.13% (inactive).
Turning to `COc1ccc(S(=O)(=O)Nc2cccc(C)n2)c2ccccc12`, the viability in test [1] was 94% (inactive); in test [2], 109% (inactive); in test [3] it was 100% (inactive); in test [4] (setting [7]), 86.2%; in test [4] (setting [8]) it was 100%. In addition, in test [4] (H69AR cells + 2 uM doxorubicin), the differential viability (reversal) is 13.8% (inactive). For the same compound, the inhibition in test [5] is -2.08% (inactive); in test [6], 4.43% (inactive).
In the case of `COCCCn1nnnc1SCC(=O)Nc1nc(C)c(C)s1`, the viability in test [1] is 109% (inactive); in test [2], 89.2% (inactive); in test [3] it was 88.1% (inactive); in test [4] (setting [7]), 85.6%; in test [4] (setting [8]), 88.1%. Moreover, the differential viability (reversal) in test [4] (H69AR cells + 2 uM doxorubicin) was 2.5% (inactive). For the same compound, the figures for the inhibition in test [5] and in test [6] were -2.88% (inactive) and 1.13% (inactive), respectively.
For the compound `Cc1nnc(SCc2nnc(-c3ccccc3Br)o2)n1-c1ccccc1`, the viability was 86% (inactive) in test [1]; 87.5% (inactive) in test [2]; 90.2% (inactive) in test [3]; 93.6% in test [4] (setting [7]); 90.2% in test [4] (setting [8]). In test [4] (H69AR cells + 2 uM doxorubicin), the differential viability (reversal) is -3.37% (inactive). In addition, the results for the inhibition in test [5] and in test [6] were 0.41% (inactive) and 0% (inactive), respectively.
As for `COC(=O)c1[nH]c(C)c(/C(O)=C2\C(=O)C(=O)N(CCN3CCOCC3)C2c2cccs2)c1C` (centres undefined), the viability in test [1] was 105% (inactive); in test [2], 76.5% (inactive); in test [3], 17.3% (active); in test [4] (setting [7]), 71.8%; in test [4] (setting [8]) it was 17.3%. Moreover, in test [4] (H69AR cells + 2 uM doxorubicin), the differential viability (reversal) was -54.5% (inactive). The inhibition in test [5] is -2.3% (inactive); in test [6], 13.1% (inactive).
In the case of `OCC(O)CN1CCN(c2ccccc2)CC1` (centres undefined), the viability was 119% (inactive) in test [1]; 100% (inactive) in test [2]; 92.9% (inactive) in test [3]; 94.5% in test [4] (setting [7]); 92.9% in test [4] (setting [8]). Moreover, the differential viability (reversal) in test [4] (H69AR cells + 2 uM doxorubicin) was -1.6% (inactive). Further, the figures for the inhibition in test [5] and in test [6] were 1.95% (inactive) and 3.83% (inactive), respectively.
Take `CCCNC(=O)NC1C(NC(=O)NCCC)N(C)C(=O)N1C` (centres undefined): the viability in test [1] is 86% (inactive); in test [2], 104% (inactive); in test [3], 105% (inactive); in test [4] (setting [7]) it was 90.7%; in test [4] (setting [8]), 105%. For the same compound, the differential viability (reversal) in test [4] (H69AR cells + 2 uM doxorubicin) was 14.2% (inactive). The figures for the inhibition in test [5] and in test [6] were -1.04% (inactive) and -0.49% (inactive), respectively.
Take `Cc1nc2ccccc2nc1OCC(=O)Nc1cc(C(F)(F)F)ccc1N1CCOCC1`: the viability in test [1] is 72% (inactive); in test [2], 93% (inactive); in test [3], 96.3% (inactive); in test [4] (setting [7]), 101%; in test [4] (setting [8]), 96.3%. For the same compound, the differential viability (reversal) in test [4] (H69AR cells + 2 uM doxorubicin) is -4.5% (inactive). For the same compound, the inhibition in test [5] is -6.44% (inactive); in test [6], 3.64% (inactive).
As for `CN(C(=O)C1CCOC1)c1nnc(-c2cccnc2)s1` (centres undefined), the viability is 92% (inactive) in test [1]; 101% (inactive) in test [2]; 88.5% (inactive) in test [3]; 84.3% in test [4] (setting [7]); 88.5% in test [4] (setting [8]). Besides, in test [4] (H69AR cells + 2 uM doxorubicin), the differential viability (reversal) was 4.19% (inactive). In addition, the inhibition in test [5] was -1.23% (inactive); in test [6] it was 19.4% (inactive).
On to `OC1C=CSc2nc3ccccc3n21` (centres undefined), for which the viability in test [1] was 83.5% (inactive); in test [2], 79% (inactive); in test [3] it was 66.8% (inactive); in test [4] (setting [7]) it was 75%; in test [4] (setting [8]), 66.8%. The differential viability (reversal) in test [4] (H69AR cells + 2 uM doxorubicin) is -8.25% (inactive). For the same compound, the results for the inhibition in test [5] and in test [6] were -5.68% (inactive) and 1.8% (inactive), respectively.
On to `NNC(=O)c1ccncc1`, for which the viability in test [1] is 108% (inactive); in test [2], 101% (inactive); in test [3], 104% (inactive); in test [4] (setting [7]), 93.7%; in test [4] (setting [8]), 104%. Besides, the differential viability (reversal) in test [4] (H69AR cells + 2 uM doxorubicin) was 10.2% (inactive). Also, the inhibition is 1.04% (inactive) in test [5] and 17.5% (inactive) in test [6].
On to `CCOc1nc(-c2ccccc2O)nc2ccccc12`, for which the viability in test [1] was 68% (inactive); in test [2], 108% (inactive); in test [3] it was 100% (inactive); in test [4] (setting [7]), 99.5%; in test [4] (setting [8]), 100%. In addition, the differential viability (reversal) in test [4] (H69AR cells + 2 uM doxorubicin) is 0.64% (inactive). The results for the inhibition in test [5] and in test [6] were 1.23% (inactive) and 0.55% (inactive), respectively.
On to `O=C(NCc1ccco1)c1cccc(S(=O)(=O)N2CCCCC2)c1`, for which the viability in test [1] was 110% (inactive); in test [2], 99.3% (inactive); in test [3], 90.9% (inactive); in test [4] (setting [7]) it was 96%; in test [4] (setting [8]), 90.9%. Moreover, the differential viability (reversal) in test [4] (H69AR cells + 2 uM doxorubicin) is -5.04% (inactive). Further, the inhibition in test [5] was 4.66% (inactive); in test [6], 8.73% (inactive).
For the compound `COC(=O)c1cc(Br)c(=O)n(CCc2ccc(F)cc2)c1`, the viability in test [1] was 78% (inactive); in test [2], 118% (inactive); in test [3] it was 100% (inactive); in test [4] (setting [7]) it was 92%; in test [4] (setting [8]), 100%. The differential viability (reversal) in test [4] (H69AR cells + 2 uM doxorubicin) is 8.46% (inactive). The inhibition in test [5] was -5.27% (inactive); in test [6], 3.09% (inactive).
Consider `NC(=O)N1c2ccccc2C=Cc2ccccc21`, for which the viability in test [1] was 95% (inactive); in test [2] it was 79.4% (inactive); in test [3], 107% (inactive); in test [4] (setting [7]) it was 97.1%; in test [4] (setting [8]), 107%. Moreover, in test [4] (H69AR cells + 2 uM doxorubicin), the differential viability (reversal) is 9.74% (inactive). Moreover, the figures for the inhibition in test [5] and in test [6] were -2.86% (inactive) and 3.17% (inactive), respectively.
On to `O=C(NCC1CCCO1)C1CCC(CNS(=O)(=O)c2ccccc2)CC1` (centres undefined), for which the viability is 101% (inactive) in test [1]; 81.6% (inactive) in test [2]; 90.3% (inactive) in test [3]; 84.8% in test [4] (setting [7]); 90.3% in test [4] (setting [8]). The differential viability (reversal) in test [4] (H69AR cells + 2 uM doxorubicin) was 5.42% (inactive). Further, the values for the inhibition in test [5] and in test [6] were 1.95% (inactive) and -1.31% (inactive), respectively.
For the compound `CCCCOC(=O)Nc1nccs1`, the viability in test [1] is 101% (inactive); in test [2], 107% (inactive); in test [3] it was 103% (inactive); in test [4] (setting [7]), 101%; in test [4] (setting [8]), 103%. For the same compound, the differential viability (reversal) in test [4] (H69AR cells + 2 uM doxorubicin) was 1.28% (inactive). The values for the inhibition in test [5] and in test [6] were -5.33% (inactive) and -3.27% (inactive), respectively.
